Assay outcomes from PubChem.
Hits are enriched below; roughly 4.6% of the tested compounds scored in any of these assays.
TAAR1 ag – human TAAR1 agonists, primary screen, Fluo-8 calcium fluorescence, CHO RD-HGA16 cells. Trace amine-associated receptor 1 (Homo sapiens), Q96RJ0. vehicle wells 0%, saturating PEA agonist 100%. activation, % at 3 µM. 360,000 tested, 0.99% active. AID 624467, 2012;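 active = activation above the mean activation of all test compounds in the run plus 3 SD, cut at about 38% in these data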
Target sequence (Q96RJ0 whole entry, looked up): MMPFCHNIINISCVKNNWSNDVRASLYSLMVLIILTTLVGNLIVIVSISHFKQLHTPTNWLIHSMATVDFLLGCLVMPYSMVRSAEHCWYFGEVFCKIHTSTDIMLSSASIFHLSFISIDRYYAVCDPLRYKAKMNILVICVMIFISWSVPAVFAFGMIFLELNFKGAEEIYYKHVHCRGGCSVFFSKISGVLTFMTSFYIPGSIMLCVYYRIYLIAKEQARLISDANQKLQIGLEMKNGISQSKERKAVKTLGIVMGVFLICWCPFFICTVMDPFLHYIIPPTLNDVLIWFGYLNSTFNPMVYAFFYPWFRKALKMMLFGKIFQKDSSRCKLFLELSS
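System: CHO RD-HGA16 cells carrying human TAAR1 plus Gα16; Incubation: 17-24 h seeding, 75 min 37 °C dye, 30 min RT; Measured by: Fluo-8 fluorescence, 5 s baseline then 140 s kinetic read; Control set: DMSO and PEA EC100; Replication: single well for each compound.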
OX1R antag-1 – antagonists of human orexin 1 receptor (OX1R); Orexin/Hypocretin receptor type 1 (Homo sapiens), O43613; OX1R-expressing cells, FRET antagonist read-out; inhibition, % at 6.6 µM; 330,000 tested, 1.8% active; AID 485270, 2010; in the data active = inhibition mostly above about 38%, no sharp cut-off; inactive = mostly below about 40%;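 note: 0% = agonist challenge alone and 100% = reference antagonist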
Target sequence (O43613 whole entry, looked up): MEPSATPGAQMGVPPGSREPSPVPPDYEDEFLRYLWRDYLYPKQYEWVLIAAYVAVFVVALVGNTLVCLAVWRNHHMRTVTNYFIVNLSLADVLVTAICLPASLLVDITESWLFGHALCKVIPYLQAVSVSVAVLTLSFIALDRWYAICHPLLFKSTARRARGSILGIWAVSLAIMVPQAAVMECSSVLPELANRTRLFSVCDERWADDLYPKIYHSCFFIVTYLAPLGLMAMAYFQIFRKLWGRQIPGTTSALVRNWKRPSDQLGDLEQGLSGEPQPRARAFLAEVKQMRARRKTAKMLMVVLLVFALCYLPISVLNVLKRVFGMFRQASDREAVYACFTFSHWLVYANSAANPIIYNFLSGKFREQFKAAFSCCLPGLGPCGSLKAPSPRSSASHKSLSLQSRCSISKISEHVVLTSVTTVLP
CHO parental Ca – ATP-evoked calcium signal inhibitors, parental CHO, primary screen, counter-screen for OX1R antagonist project, cell-based, fluorescence, Fluo-8 calcium dye; parental CHO-K1, ATP-induced calcium, Fluo-8 fluorescence; inhibition, % at 5.6 µM; 330,000 tested, 0.63% active;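 active = inhibition above that plate's mean sample inhibition plus 3 SD, cut at about 26% in these data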;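 note: 0% = ATP-challenged DMSO wells and 100% = DMSO wells without ATP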
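Test system: untransfected parental CHO cell line. Compound: one dose, 5.6 µM nominal. Detection: intracellular calcium via Fluo-8 no-wash fluorescent dye. Measure: % inhibition. Benchmarks: ATP-challenged DMSO wells low, unchallenged DMSO wells high.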
OX1R antag-2 – OX1R (HCRTR1) antagonists, primary screen, fluorescence, CHO/OX1R cells, Fluo-8 calcium, orexin A; 330,000 tested, 0.43% active; Orexin/Hypocretin receptor type 1 (Homo sapiens), O43613; Fluo-8 calcium fluorescence; inhibition, % at 5 µM;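 active = inhibition above its plate's threshold, mean inhibition of all tested compounds on the plate plus 3 SD, cut at about 37% in these data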;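 note: 0% = orexin A challenge wells and 100% = SB-334867-A antagonist wells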
TAAR1 antagonist – human TAAR1 antagonists, primary screen, Fluo-8 calcium fluorescence, CHO RD-HGA16 cells; Trace amine-associated receptor 1 (Homo sapiens), Q96RJ0; antagonist; inhibition, % at 3 µM; 360,000 tested, 1.5% active; AID 624466, 2012;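 active = inhibition above a per-plate cutoff, the mean inhibition of test compounds on that plate plus 3 SD, cut at about 49% in these data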;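 note: 0% = DMSO plus EC80 beta-PEA response and 100% = DMSO alone without agonist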
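Test system: RD-HGA16 CHO cells with stable hTAAR1 and Gα16 / Probe or stimulus: EC80 β-phenethylamine stimulus / Times: seeding 17-24 h prior, 75-min 37 °C, 30-min RT dye loading / Detection: Fluo-8 calcium-sensitive fluorescence / Read-out basis: % inhibition scaled between DMSO and EC80 PEA controls / Repeats: singlicate, one well per test compound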
GPR7 antagonist – GPR7 receptor antagonists, primary screen, cell-based, fluorescence, single concentration | GPR7-expressing cells, fluorescence antagonist assay | inhibition, % at 4.4 µM | 290,000 tested, 1.1% active; in the data active = inhibition above about 16%, passing the limit was not always enough;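 note: cells stimulated with the agonist NPW; 0% = agonist with vehicle and 100% = vehicle without agonist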
GPR7 antag cf – GPR7 receptor antagonists, confirmation, cell-based, fluorescence, single concentration. shares compounds with GPR7 antagonist. 2,400 tested, 52% active. inhibition, % at 4.4 µM. GPR7-expressing cells, calcium fluorescence antagonist mode; in the data active = inhibition above about 24%;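 note: stimulated with the GPR7 agonist NPW; 0% = agonist plus vehicle and 100% = vehicle alone without agonist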
MCHR1 antag – MCHR1 antagonists in cells, counter-screen for GPR7 antagonist project, cell-based, fluorescence, human; shares compounds with GPR7 antagonist; MCHR1-expressing cells, fluorescence antagonist assay; inhibition, % at 4.4 µM; 2,400 tested, 62% active; AID 2148, 2009; in the data active = inhibition above about 22%;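 note: 0% = vehicle with agonist and 100% = vehicle without agonist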
TAAR1 ag confirm – human TAAR1 agonists, retest of hits, confirmation, Fluo-8 calcium fluorescence, CHO RD-HGA16 cells; activation, % at 3 µM; 2,400 tested, 82% active; shares compounds with TAAR1 ag; scaled: DMSO 0%, maximal phenethylamine 100%;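 active = activation above a cutoff set at the run's mean compound activation plus 3 SD, cut at about 39% in these data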
Ga16 nonsel ag – nonselective calcium mobilization agonists, CHO-Ga16 cells, counter-screen for hTAAR1 agonist project, cell-based, fluorescence, CHO-Ga16 parental line. shares compounds with TAAR1 ag. Fluo-8 calcium fluorescence; normalized to maximal ATP response, DMSO zero. activation, % at 3 µM. 2,400 tested, 50% active. AID 651787, 2012;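 active = activation above the run cutoff, the mean activation over all tested wells plus 3 SD, cut at about 12% in these data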;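 note: 0% = DMSO wells and 100% = maximal ATP response on the peak over basal ratio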
TAAR1 desensitize – TAAR1 desensitization by agonist hits, confirmation, counter-screen for TAAR1 agonist project, cell-based, fluorescence, tachyphylaxis; shares compounds with TAAR1 ag; CHO RD-HGA16 hTAAR1, Fluo-8 calcium, beta-PEA response inhibition; inhibition, % at 3 µM; 2,400 tested, 46% active;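 active = inhibition above the run cutoff, the mean inhibition of all test compounds plus 3 SD, cut at about 49% in these data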;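 note: beta-PEA stimulus applied at its EC80; loss of beta-PEA calcium signal after compound pretreatment read as receptor desensitization; 0% = DMSO with beta-PEA at EC80 and 100% = DMSO alone without agonist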
Ga16 nonsel ant – inhibition of ATP-evoked calcium response in CHO-Ga16 cells, counter-screen for TAAR1 agonist project, cell-based, fluorescence; shares compounds with TAAR1 ag; CHO-Ga16 ATP-induced calcium, Fluo-8 fluorescence; inhibition, % at 3 µM; 2,400 tested, 39% active;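 active = inhibition above the plate's mean compound inhibition plus 3 SD, computed per plate, cut at about 22% in these data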;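 note: 0% = EC80 ATP with DMSO and 100% = DMSO wells without ATP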
* hit, by the source's call; nt = not tested or not shown.

SMILES	TAAR1 ag	OX1R antag-1	CHO parental Ca	OX1R antag-2	TAAR1 antagonist	GPR7 antagonist	GPR7 antag cf	MCHR1 antag	TAAR1 ag confirm	Ga16 nonsel ag	TAAR1 desensitize	Ga16 nonsel ant
O=C(NCC(F)(F)F)c1cc2c(c(-c3cccc(-c4ccccc4F)c3)n1)[C@@H](CCO)N(C(=O)CC1CC1)C2	1	nt	nt	nt	17	nt	nt	nt	nt	nt	nt	nt
COc1cc(-c2noc(C)c2-c2ccc(N(C)C)nc2)cc(OC)c1OC	96*	75*	-6	-2	54*	60*	69*	67*	84*	48*	54*	31*
CC(C)(O)C(=O)NN(C(=O)c1ccccc1)c1ccc2ccccc2c1	nt	18	-19	-33	nt	9	nt	nt	nt	nt	nt	nt
Cc1cc(C)nc(/N=C(\N)Nc2ccc(CC(=O)OC(C)C)cc2)n1	109*	17	41*	67*	101*	97*	95*	97*	120*	85*	106*	97*
O=C1/C(=C\c2cc(Cl)c(O)c(Cl)c2)SC(=S)N1Cc1ccccc1	111*	nt	nt	nt	97*	60*	100*	111*	188*	258*	107*	106*
CN(C)S(=O)(=O)c1cccc(C(=O)NCC2CCCCC2)c1	0	6	-11	-26	-6	2	nt	nt	nt	nt	nt	nt
c1ccc(CNc2ncnc3c2cnn3Cc2ccccc2)cc1	102*	19	3	-8	7	28*	53*	51*	82*	47*	48	25*
N#Cc1cc2c(=O)n3ccccc3nc2n(-c2ccc(Cl)cc2)c1=O	5	49	-9	-12	0	-18	nt	nt	nt	nt	nt	nt
O=C(NCCc1c[nH]c2ccccc12)/C(=C\c1cccnc1)NC(=O)c1ccco1	4	14	-9	-6	8	2	nt	nt	nt	nt	nt	nt
O=C(Nc1ccnn1C1CCN(Cc2cc3ccccc3[nH]2)CC1)C1CCOC1 (configuration not stated)	58*	5	3	2	83*	82*	53*	74*	31	23*	63*	66*
CN(C(=O)Cn1cnc2ccccc2c1=O)C1CCS(=O)(=O)C1 (configuration not stated)	0	16	9	2	-17	nt	nt	nt	nt	nt	nt	nt
OC(Cn1ccnc1)c1ccc(Cl)cc1Cl (configuration not stated)	9	-7	0	-7	0	-3	nt	nt	nt	nt	nt	nt
CC(=O)Nc1cccc(C(=O)/C=C/c2ccc(N(C)C)cc2)c1	127*	21	82*	100*	58*	29*	60*	62*	81*	96*	71*	75*
O=C(NCc1cccnc1)c1cc(C2CCCN(S(=O)(=O)c3ccccc3)C2)on1 (configuration not stated)	1	nt	nt	nt	-5	nt	nt	nt	nt	nt	nt	nt
Cc1cccc(-n2ccnc2SCC(=O)Nc2cccc(S(=O)(=O)NC3=NCCC3)c2)c1C	0	nt	nt	nt	-5	nt	nt	nt	nt	nt	nt	nt
COc1cc(/C=C(\C#N)C(=O)Nc2cccc(C(=O)O)c2)ccc1OCc1ccc(Cl)cc1	2	13	-9	-13	6	4	nt	nt	nt	nt	nt	nt
COc1ccc(-c2oc3c(OC)c(OC)c(OC)c(O)c3c(=O)c2OC)cc1OC	1	15	-20	-25	38	-22	nt	nt	nt	nt	nt	nt
Cc1cc(N2CCC(C)CC2)nc(NCc2ccccc2)n1	60*	15	-16	-14	36	30*	58*	83*	67*	34*	53*	31*
O=C(Nc1nnc(-c2ccccc2)s1)c1ccccc1O	31	23	-3	-1	-14	-21	nt	nt	nt	nt	nt	nt
O=C(CN1C(=O)C2C3CC(C(Br)C3Br)C2C1=O)N1CCOCC1 (configuration not stated)	3	13	-6	14	5	-1	nt	nt	nt	nt	nt	nt
COC(=O)C1=C(C)N(Cc2ccccc2C(F)(F)F)C(=NCC2CC2)NC1CCc1ccccc1 (configuration not stated)	15	nt	nt	nt	4	nt	nt	nt	nt	nt	nt	nt
Cc1cc(C)nc(/N=C(\N)Nc2ccc(OCCC(C)C)cc2)n1	145*	5	68*	94*	103*	100*	97*	106*	127*	103*	105*	93*
Cc1ccc(NS(=O)(=O)c2ccc(C(=O)OCC(=O)Nc3cc(C)on3)cc2)cc1	72*	nt	nt	nt	7	26*	38*	52*	72*	35*	50*	37*
COc1ccccc1N1CCN(Cc2cnc3ccc(Cl)cn23)CC1	3	nt	nt	nt	-17	-7	nt	nt	nt	nt	nt	nt
CCCC(=O)NC(=S)Nc1ccc(S(=O)(=O)Nc2ccc(OCC)cc2)cc1	74*	3	5	13	34	29*	53*	67*	85*	35*	66*	39*
CC(=O)Nc1ccc(Sc2ncccc2C(=O)Nc2ccc(F)cc2)cn1	174*	-1	72*	101*	104*	62*	98*	98*	150*	113*	106*	89*
COc1ccc(NC(=S)Nc2cccc([N+](=O)[O-])c2)cc1	8	8	-2	-2	16	3	nt	nt	nt	nt	nt	nt
CCc1ccc(Cn2nnc(C(=O)Nc3ccc(OC)cc3OC)c2N)cc1	72*	20	3	14	10	25*	42*	19	60*	22*	25	20
